According to paper PMC3746001 (ACS chemical biology, 2013):
Where two headings read alike, the source gives them in different places.

Assays:
hpol ι = biological target: T1, hpol ι (Homo sapiens, UniProt Q9UNA4); assay: Fluorescence-based polymerase assay, hpol ι; type: biochemical
T1 sequence (Q9UNA4 26-446): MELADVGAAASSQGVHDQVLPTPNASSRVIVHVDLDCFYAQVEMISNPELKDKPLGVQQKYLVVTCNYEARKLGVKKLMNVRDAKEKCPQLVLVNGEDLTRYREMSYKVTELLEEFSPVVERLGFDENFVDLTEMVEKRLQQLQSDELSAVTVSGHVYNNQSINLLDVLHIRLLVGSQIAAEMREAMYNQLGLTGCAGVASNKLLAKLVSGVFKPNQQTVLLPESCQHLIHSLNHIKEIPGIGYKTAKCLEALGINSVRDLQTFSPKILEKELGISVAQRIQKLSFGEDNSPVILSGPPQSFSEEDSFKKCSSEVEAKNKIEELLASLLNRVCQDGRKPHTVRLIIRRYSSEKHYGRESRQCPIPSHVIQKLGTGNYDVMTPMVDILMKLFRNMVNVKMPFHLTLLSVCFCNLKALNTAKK

[1] = biological target: T2, human Y-family DNA polymerase kappa (hpol κ) (Homo sapiens, UniProt Q9UBT6); assay: Fluorescence-based polymerase assay, hpol κ; type: biochemical
T2 sequence (Q9UBT6 19-526): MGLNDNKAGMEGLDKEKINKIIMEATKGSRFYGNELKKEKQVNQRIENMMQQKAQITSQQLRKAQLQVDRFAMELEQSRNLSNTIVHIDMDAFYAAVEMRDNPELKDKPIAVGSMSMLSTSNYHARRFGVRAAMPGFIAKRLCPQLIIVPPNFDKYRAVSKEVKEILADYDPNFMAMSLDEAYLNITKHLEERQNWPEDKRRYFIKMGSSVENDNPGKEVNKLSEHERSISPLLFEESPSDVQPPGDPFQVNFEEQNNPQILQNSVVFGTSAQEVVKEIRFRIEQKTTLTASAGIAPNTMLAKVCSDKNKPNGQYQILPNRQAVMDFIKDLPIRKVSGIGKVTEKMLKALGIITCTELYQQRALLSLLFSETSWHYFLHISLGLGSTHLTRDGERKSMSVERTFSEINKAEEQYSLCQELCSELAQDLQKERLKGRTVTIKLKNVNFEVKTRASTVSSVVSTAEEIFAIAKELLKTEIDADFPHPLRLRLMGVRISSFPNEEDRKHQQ

Dpo1 = biological target: T3, Dpo1 (Saccharolobus solfataricus, UniProt P26811); assay: Fluorescence-based polymerase assay, Dpo1; type: biochemical, S. solfataricus
T3 sequence (P26811 1-882): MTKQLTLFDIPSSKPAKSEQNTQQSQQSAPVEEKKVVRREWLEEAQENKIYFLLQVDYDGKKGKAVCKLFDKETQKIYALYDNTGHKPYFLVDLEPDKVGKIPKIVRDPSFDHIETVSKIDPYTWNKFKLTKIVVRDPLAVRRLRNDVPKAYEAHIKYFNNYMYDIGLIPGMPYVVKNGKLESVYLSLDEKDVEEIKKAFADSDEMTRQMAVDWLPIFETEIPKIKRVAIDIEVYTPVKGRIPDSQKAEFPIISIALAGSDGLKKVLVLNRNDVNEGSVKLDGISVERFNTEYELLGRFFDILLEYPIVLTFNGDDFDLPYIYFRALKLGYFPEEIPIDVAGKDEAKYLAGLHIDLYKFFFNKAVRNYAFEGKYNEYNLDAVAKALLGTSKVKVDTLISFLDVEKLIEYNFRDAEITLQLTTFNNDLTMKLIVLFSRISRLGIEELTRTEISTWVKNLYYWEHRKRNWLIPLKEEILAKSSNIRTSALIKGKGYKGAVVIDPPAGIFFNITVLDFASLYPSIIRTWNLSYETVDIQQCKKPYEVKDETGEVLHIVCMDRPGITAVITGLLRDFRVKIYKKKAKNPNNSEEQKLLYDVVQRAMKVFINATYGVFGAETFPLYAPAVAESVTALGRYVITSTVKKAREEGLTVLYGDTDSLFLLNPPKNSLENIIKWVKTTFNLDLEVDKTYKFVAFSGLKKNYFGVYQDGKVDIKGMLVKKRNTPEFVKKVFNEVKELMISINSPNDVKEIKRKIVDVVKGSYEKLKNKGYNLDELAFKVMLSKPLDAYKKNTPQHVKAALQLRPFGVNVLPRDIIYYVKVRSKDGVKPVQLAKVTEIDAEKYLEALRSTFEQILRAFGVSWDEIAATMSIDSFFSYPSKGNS

HIV-1 RT = HIV-1 RT (Human immunodeficiency virus type 1 group M subtype B, UniProt P04585); assay: Fluorescence-based polymerase assay, HIV-1 RT; type: biochemical
hpol η = assay: Steady-state kinetic analysis of hpol η activity in the presence of inhibitor; type: biochemical, human; conditions: for kcat: varying dTTP
Summary of the method: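 Recombinant hpol η (His/GST-tagged in E. coli BL21(DE3), nickel then GST affinity, GST cleaved) in the fluorescence strand-displacement assay (TAMRA-labelled displaced strand), in 50 mM Tris pH 8.0, 40 mM NaCl, 2 mM DTT, 0.01% Tween-20. dTTP was 1–100 µM and inhibitor 0 or 1–50 µM. RFU were converted to product, linear velocities fit to a hyperbola and corrected for enzyme concentration to give kcat and Km,dTTP.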

Dpo4 = biological target: T4, Dpo4 (Saccharolobus solfataricus, UniProt Q97W02); assay: Fluorescence-based polymerase assay, Dpo4; type: biochemical, Sulfolobus solfataricus
T4 sequence (Q97W02 1-352): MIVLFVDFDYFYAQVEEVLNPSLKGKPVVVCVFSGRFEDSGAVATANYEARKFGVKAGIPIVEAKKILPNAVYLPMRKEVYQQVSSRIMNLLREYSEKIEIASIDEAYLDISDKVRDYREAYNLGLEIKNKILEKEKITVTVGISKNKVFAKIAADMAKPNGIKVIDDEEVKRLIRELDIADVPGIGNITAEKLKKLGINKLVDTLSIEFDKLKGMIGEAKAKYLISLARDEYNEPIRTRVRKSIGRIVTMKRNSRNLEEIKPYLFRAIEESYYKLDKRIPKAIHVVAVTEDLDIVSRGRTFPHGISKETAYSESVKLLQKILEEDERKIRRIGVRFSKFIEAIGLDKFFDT

Structure (SMILES): O=C1NC(=S)NC(=O)C1=Cc1cn(C(=O)c2ccccc2Br)c2ccc(Cl)cc12 [ITBA-12, 5-((1-(2-bromobenzoyl)-5-chloro-1H-indol-3-yl)methylene)-2-thioxodihydropyrimidine-4,6(1H,5H)-dione]
- IC50 (hpol ι): ~80 µM
- IC50 [1]: 59 ± 11 µM
- IC50 for hpol κ relative to hpol η ([1]; hpol κ versus hpol η): twice as high
- IC50 (Dpo1): ~80 µM
- IC50 (HIV-1 RT): ~80 µM
- Km (hpol η; read-out: Km,dTTP, varying dTTP, [ITBA-12] 1 μM): 6.7 ± 0.9 µM
- Km (hpol η; read-out: Km,dTTP, varying dTTP, [ITBA-12] 10 μM): 7.6 ± 1 µM
- Km (hpol η; read-out: Km,dTTP, varying dTTP, [ITBA-12] 20 μM): 8.5 ± 1.4 µM
- Km (hpol η; read-out: Km,dTTP, varying dTTP, [ITBA-12] 40 μM): 15 ± 2 µM
- Km (hpol η; read-out: Km,dTTP, varying dTTP, [ITBA-12] 50 μM): 26.7 ± 5.6 µM
- kcat (hpol η; [ITBA-12] 1 μM): 0.065 ± 0.0017 s⁻¹
- kcat (hpol η; [ITBA-12] 10 μM): 0.0717 ± 0.0017 s⁻¹
- kcat (hpol η; [ITBA-12] 20 μM): 0.0667 ± 0.0033 s⁻¹
- kcat (hpol η; [ITBA-12] 40 μM): 0.07 ± 0.0033 s⁻¹
- kcat (hpol η; [ITBA-12] 50 μM): 0.0583 ± 0.005 s⁻¹
- IC50 (Dpo4): ~80 µM
